From ChEMBL document CHEMBL1759942, “Synthesis and biological activity of 2-(bis((1,3,4-oxadiazolyl/1,3,4-thiadiazolyl)methylthio)methylene)malononitriles” (2011)
Values after ≈ are worked out from the molar mass of the structure shown.

Legend:
Assay type in all cases: functional
Staphylococcus aureus [1] = assay: Antibacterial activity against Staphylococcus aureus assessed as zone of inhibition at 200 ug/ml after 24 hrs by disc diffusion method; conditions: read-out: DIZ
Procedure, shortened: (§1)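 Agar disc diffusion on nutrient agar plates pre-inoculated separately with each bacterium. Sterile 6 mm paper discs were moistened with compound solution in DMSO at 100 or 200 per disc and placed on the plates. Plates were incubated at 37 °C, and growth-inhibition zone diameter was measured after 24 h. Chloramphenicol served as the reference drug.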

Bacillus subtilis [2] = assay: Antibacterial activity against Bacillus subtilis assessed as zone of inhibition at 100 ug/ml after 24 hrs by disc diffusion method; conditions: read-out: DIZ; procedure, shortened: as §1
Curvularia lunata [3] = assay: Antifungal activity against Curvularia lunata assessed as zone of inhibition at 100 ug/ml after 48 hrs by disc diffusion method; conditions: read-out: DIZ
Procedure, shortened: (§2)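 Fungi were grown on potato dextrose agar at 25 °C for 3 days, and spore suspensions were adjusted to 10⁶ spores/ml. In the disc diffusion test, inoculated plates received 6 mm paper discs moistened with compound in DMSO at 100 or 200 per disc. Plates were incubated at 37 °C, and inhibition zone diameter was read at 48 h. Ketoconazole was the standard.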

Fusarium solani [4] = assay: Antifungal activity against Fusarium solani assessed as zone of inhibition at 100 ug/ml after 48 hrs by disc diffusion method; conditions: read-out: DIZ; procedure, shortened: as §2
Bacillus subtilis [5] = assay: Antibacterial activity against Bacillus subtilis assessed as zone of inhibition at 200 ug/ml after 24 hrs by disc diffusion method; conditions: read-out: DIZ; procedure, shortened: as §1
Klebsiella pneumoniae [6] = assay: Antibacterial activity against Klebsiella pneumoniae assessed as zone of inhibition at 200 ug/ml after 24 hrs by disc diffusion method; conditions: read-out: DIZ; procedure, shortened: as §1
Fusarium solani [7] = assay: Antifungal activity against Fusarium solani assessed as zone of inhibition at 200 ug/ml after 48 hrs by disc diffusion method; conditions: read-out: DIZ; procedure, shortened: as §2
Escherichia coli [8] = assay: Antibacterial activity against Escherichia coli assessed as zone of inhibition at 200 ug/ml after 24 hrs by disc diffusion method; conditions: read-out: DIZ; procedure, shortened: as §1
[9] = system: Radical scavenging activity; assay: Antioxidant activity against DPPH free radical scavenging activity at 100 uM after 20 mins by spectrophotometric analysis at pH 7.5
Procedure, shortened: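 DPPH assay: compound solutions at 100 were added to DPPH at 100 in dioxane/methanol and held at ambient temperature for 20 min. Absorbance was read at 517 nm, and the test–control difference was expressed as percent DPPH radical scavenging.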

[10] = Antioxidant activity against nitric oxide scavenging activity at 100 uM after 120 mins by spectrophotometric analysis at pH 7.4
Procedure, shortened: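 Nitric oxide scavenging: test compounds at 100 in dioxane/methanol were incubated at 25 °C for 120 min, with a solvent-only control. At intervals, 0.5 ml samples were mixed with an equal volume of Griess reagent (1% sulfanilamide, 0.1% N-naphthylethylenediamine dihydrochloride, 2% o-phosphoric acid). Absorbance of the azo chromophore was then measured.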

Staphylococcus aureus [11] = assay: Antibacterial activity against Staphylococcus aureus assessed as zone of inhibition at 100 ug/ml after 24 hrs by disc diffusion method; conditions: read-out: DIZ; procedure, shortened: as §1
Curvularia lunata [12] = assay: Antifungal activity against Curvularia lunata assessed as zone of inhibition at 200 ug/ml after 48 hrs by disc diffusion method; conditions: read-out: DIZ; procedure, shortened: as §2
Aspergillus niger [13] = assay: Antifungal activity against Aspergillus niger assessed as zone of inhibition at 200 ug/ml after 48 hrs by disc diffusion method; conditions: read-out: DIZ; procedure, shortened: as §2
Escherichia coli [14] = assay: Antibacterial activity against Escherichia coli assessed as zone of inhibition at 100 ug/ml after 24 hrs by disc diffusion method; conditions: read-out: DIZ; procedure, shortened: as §1
Aspergillus niger [15] = assay: Antifungal activity against Aspergillus niger assessed as zone of inhibition at 100 ug/ml after 48 hrs by disc diffusion method; conditions: read-out: DIZ; procedure, shortened: as §2
Klebsiella pneumoniae [16] = assay: Antibacterial activity against Klebsiella pneumoniae assessed as zone of inhibition at 100 ug/ml after 24 hrs by disc diffusion method; conditions: read-out: DIZ; procedure, shortened: as §1
Bacillus subtilis [17] = assay: Antibacterial activity against Bacillus subtilis after 24 hrs by microdilution method
Procedure, shortened: (§3)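 MIC by microdilution susceptibility testing in tubes. Incubation was at 36 °C for 24 h (bacteria) or 48 h (fungi). MIC was recorded as the lowest compound concentration giving no turbidity, i.e. no visible growth. Chloramphenicol was the antibacterial reference and ketoconazole the antifungal standard.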

Staphylococcus aureus [18] = assay: Antibacterial activity against Staphylococcus aureus after 24 hrs by microdilution method; procedure, shortened: as §3
Escherichia coli [19] = assay: Antibacterial activity against Escherichia coli after 24 hrs by microdilution method; procedure, shortened: as §3
Klebsiella pneumoniae [20] = assay: Antibacterial activity against Klebsiella pneumoniae after 24 hrs by microdilution method; procedure, shortened: as §3
Curvularia lunata [21] = assay: Antifungal activity against Curvularia lunata after 48 hrs by microdilution method; procedure, shortened: as §3
Aspergillus niger [22] = assay: Antifungal activity against Aspergillus niger after 48 hrs by microdilution method; procedure, shortened: as §3
Fusarium solani [23] = assay: Antifungal activity against Fusarium solani after 48 hrs by microdilution method; procedure, shortened: as §3

Row | SMILES | zone of inhibition at 200 µg/mL (Staphylococcus aureus [1]) | zone of inhibition at 100 µg/mL (Bacillus subtilis [2]) | zone of inhibition at 100 µg/mL (Curvularia lunata [3]) | zone of inhibition at 100 µg/mL (Fusarium solani [4]) | zone of inhibition at 200 µg/mL (Bacillus subtilis [5]) | zone of inhibition at 200 µg/mL (Klebsiella pneumoniae [6]) | zone of inhibition at 200 µg/mL (Fusarium solani [7]) | zone of inhibition at 200 µg/mL (Escherichia coli [8]) | inhibition [9] | inhibition [10] | zone of inhibition at 100 µg/mL (Staphylococcus aureus [11]) | zone of inhibition at 200 µg/mL (Curvularia lunata [12]) | zone of inhibition at 200 µg/mL (Aspergillus niger [13]) | zone of inhibition at 100 µg/mL (Escherichia coli [14]) | zone of inhibition at 100 µg/mL (Aspergillus niger [15]) | zone of inhibition at 100 µg/mL (Klebsiella pneumoniae [16]) | MIC (Bacillus subtilis [17]) | MIC (Staphylococcus aureus [18]) | MIC (Escherichia coli [19]) | MIC (Klebsiella pneumoniae [20]) | further results
1 | CCOC(=O)CSC(SCC(=O)OCC)=C(C#N)C#N | 14 mm | 12 mm | 12 mm | 13 mm | 14 mm | 8 mm | 15 mm | 9 mm | 46.3% | 45.8% | 10 mm | 15 mm | 12 mm | 7 mm | 9 mm |  |  |  |  |  | 
2 | N#CC(C#N)=C(SCc1nnc(-c2ccccc2)o1)SCc1nnc(-c2ccccc2)o1 | 14 mm | 12 mm | 15 mm | 18 mm | 16 mm | 12 mm | 21 mm | 10 mm | 63.5% | 65.4% | 12 mm | 17 mm | 14 mm | 8 mm | 12 mm | 9 mm |  |  |  |  | 
3 | O=C(N[C@H](CO)[C@H](O)c1ccc([N+](=O)[O-])cc1)C(Cl)Cl [CHLORAMPHENICOL] | 39 mm | 38 mm |  |  | 41 mm | 45 mm |  | 44 mm |  |  | 35 mm |  |  | 40 mm |  | 42 mm | 6.25 µg/mL (≈ 19.3 µM) | 6.25 µg/mL (≈ 19.3 µM) | 6.25 µg/mL (≈ 19.3 µM) | 12.5 µg/mL (≈ 38.7 µM) | 
4 | N#CC(C#N)=C(SCc1nnc(-c2ccccc2)s1)SCc1nnc(-c2ccccc2)s1 | 26 mm | 23 mm | 26 mm | 25 mm | 27 mm | 24 mm | 28 mm | 24 mm | 26.3% | 25.8% | 24 mm | 28 mm | 24 mm | 21 mm | 21 mm | 23 mm | 100 µg/mL (≈ 204 µM) | 200 µg/mL (≈ 408 µM) | 200 µg/mL (≈ 408 µM) | 200 µg/mL (≈ 408 µM) | MIC (Curvularia lunata [21]): 100 µg/mL (≈ 204 µM); MIC (Aspergillus niger [22]): 100 µg/mL (≈ 204 µM); MIC (Fusarium solani [23]): 100 µg/mL (≈ 204 µM)
5 | CC(=O)N1CCN(c2ccc(OCC3COC(Cn4ccnc4)(c4ccc(Cl)cc4Cl)O3)cc2)CC1 (stereo not given) [KETOCONAZOLE] |  |  | 41 mm | 38 mm |  |  | 42 mm |  |  |  |  | 44 mm | 39 mm |  | 36 mm |  |  |  |  |  | MIC (Curvularia lunata [21]): 6.25 µg/mL (≈ 11.8 µM); MIC (Aspergillus niger [22]): 6.25 µg/mL (≈ 11.8 µM); MIC (Fusarium solani [23]): 12.5 µg/mL (≈ 23.5 µM)
6 | Cc1ccc(-c2nnc(CSC(SCc3nnc(-c4ccc(C)cc4)s3)=C(C#N)C#N)s2)cc1 | 25 mm | 19 mm | 25 mm | 23 mm | 24 mm | 22 mm | 25 mm | 24 mm | 21.6% | 22.3% | 19 mm | 26 mm | 21 mm | 17 mm | 18 mm | 18 mm |  |  |  |  | 
7 | N#CC(C#N)=C(SCc1nnc(-c2ccc(Cl)cc2)s1)SCc1nnc(-c2ccc(Cl)cc2)s1 | 35 mm | 30 mm | 32 mm | 30 mm | 32 mm | 25 mm | 32 mm | 26 mm | 30.2% | 29.4% | 32 mm | 34 mm | 29 mm | 25 mm | 26 mm | 23 mm | 50 µg/mL (≈ 89.4 µM) | 100 µg/mL (≈ 179 µM) | 200 µg/mL (≈ 357 µM) | 200 µg/mL (≈ 357 µM) | MIC (Curvularia lunata [21]): 50 µg/mL (≈ 89.4 µM); MIC (Aspergillus niger [22]): 100 µg/mL (≈ 179 µM); MIC (Fusarium solani [23]): 50 µg/mL (≈ 89.4 µM)
8 | N#CC(C#N)=C(SCc1nnc(-c2ccc(Cl)cc2)o1)SCc1nnc(-c2ccc(Cl)cc2)o1 | 20 mm | 13 mm | 16 mm | 20 mm | 16 mm | 12 mm | 22 mm | 11 mm | 73.7% | 72.5% | 16 mm | 19 mm | 17 mm | 8 mm | 14 mm | 8 mm |  |  |  |  | 
9 | Cc1ccc(-c2nnc(CSC(SCc3nnc(-c4ccc(C)cc4)o3)=C(C#N)C#N)o2)cc1 | 13 mm | 10 mm | 13 mm | 15 mm | 12 mm | 11 mm | 17 mm |  | 52.5% | 54.3% | 10 mm | 14 mm | 11 mm |  | 10 mm |  |  |  |  |  | 
10 | O=C1O[C@H]([C@@H](O)CO)C(O)=C1O |  |  |  |  |  |  |  |  | 95.3% | 94.9% |  |  |  |  |  |  |  |  |  |  | 
